# Laboratory results as given in the M2OR odorant receptor database.
# What was measured:
# Conditions in all cases: stereoisomer not certain
# UniProt Q924H8 = biological target: T1, UniProt Q924H8
# T1 sequence (whole entry): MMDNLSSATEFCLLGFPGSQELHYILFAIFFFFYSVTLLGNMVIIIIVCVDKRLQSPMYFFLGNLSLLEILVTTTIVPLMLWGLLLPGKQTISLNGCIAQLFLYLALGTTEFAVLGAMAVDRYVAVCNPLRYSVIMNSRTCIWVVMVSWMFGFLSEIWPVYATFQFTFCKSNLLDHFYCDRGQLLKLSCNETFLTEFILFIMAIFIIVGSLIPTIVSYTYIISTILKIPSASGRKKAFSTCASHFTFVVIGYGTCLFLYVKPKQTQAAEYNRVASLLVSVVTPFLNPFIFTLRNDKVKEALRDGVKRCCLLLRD
# Method in brief: (§1)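 Values were gathered from published papers (main text and supplementary material), with extra details requested from the original authors when needed, and checked for typos and inconsistencies. Each receptor–molecule pair is called responsive (active) if the original authors judged the measured signal statistically different from baseline, and non-responsive (inactive) otherwise. Assay methods varied by source, often transient mammalian cell-line luciferase assays. Recorded details include cell line, G-protein, co-transfected protein and tags.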
# UniProt Q9EPN9 = biological target: T2, UniProt Q9EPN9
# T2 sequence (whole entry): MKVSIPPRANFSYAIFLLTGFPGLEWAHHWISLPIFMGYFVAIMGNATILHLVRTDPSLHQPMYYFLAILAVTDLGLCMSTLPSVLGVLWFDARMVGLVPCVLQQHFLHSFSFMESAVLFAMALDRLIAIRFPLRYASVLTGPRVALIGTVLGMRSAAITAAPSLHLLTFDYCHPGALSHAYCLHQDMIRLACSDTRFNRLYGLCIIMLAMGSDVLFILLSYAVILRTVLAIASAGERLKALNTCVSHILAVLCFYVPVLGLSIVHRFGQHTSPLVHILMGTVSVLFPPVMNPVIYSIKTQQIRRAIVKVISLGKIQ
# Method in brief: as §1
# UniProt Q9R0K2 = biological target: UniProt Q9R0K2
# Chain of UniProt Q9R0K2 (Q9R0K2 as listed by the source): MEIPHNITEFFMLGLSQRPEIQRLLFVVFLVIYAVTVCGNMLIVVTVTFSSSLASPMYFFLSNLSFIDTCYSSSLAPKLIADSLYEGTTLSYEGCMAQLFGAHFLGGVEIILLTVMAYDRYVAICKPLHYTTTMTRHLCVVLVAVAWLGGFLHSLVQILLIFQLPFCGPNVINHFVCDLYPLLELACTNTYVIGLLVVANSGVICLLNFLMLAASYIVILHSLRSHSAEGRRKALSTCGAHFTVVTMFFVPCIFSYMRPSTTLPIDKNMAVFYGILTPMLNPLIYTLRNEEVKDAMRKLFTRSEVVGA
# Method in brief: as §1
# UniProt Q9WU86 = biological target: T3, UniProt Q9WU86
# T3 sequence (whole entry): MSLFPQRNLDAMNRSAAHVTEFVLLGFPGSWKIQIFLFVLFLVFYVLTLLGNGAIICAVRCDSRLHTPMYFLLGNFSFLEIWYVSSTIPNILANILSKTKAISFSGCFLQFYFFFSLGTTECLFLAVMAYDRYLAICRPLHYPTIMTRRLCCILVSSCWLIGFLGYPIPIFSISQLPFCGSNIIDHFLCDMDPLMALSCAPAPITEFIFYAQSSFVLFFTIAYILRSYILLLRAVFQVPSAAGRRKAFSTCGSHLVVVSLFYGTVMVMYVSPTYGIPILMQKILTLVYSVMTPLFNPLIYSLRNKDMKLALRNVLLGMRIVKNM
# Method in brief: as §1
# UniProt Q924X8 = biological target: T4, UniProt Q924X8
# T4 sequence (whole entry): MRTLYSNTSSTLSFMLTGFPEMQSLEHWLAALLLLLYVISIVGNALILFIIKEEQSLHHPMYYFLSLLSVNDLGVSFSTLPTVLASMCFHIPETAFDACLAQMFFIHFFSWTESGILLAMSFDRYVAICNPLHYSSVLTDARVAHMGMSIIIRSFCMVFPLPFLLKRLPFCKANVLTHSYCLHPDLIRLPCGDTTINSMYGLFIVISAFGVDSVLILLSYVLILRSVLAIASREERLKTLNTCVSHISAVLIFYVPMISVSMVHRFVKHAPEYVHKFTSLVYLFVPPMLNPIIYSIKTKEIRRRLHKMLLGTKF
# Method in brief: as §1
# UniProt Q99NH4 = biological target: T5, UniProt Q99NH4
# T5 sequence (whole entry): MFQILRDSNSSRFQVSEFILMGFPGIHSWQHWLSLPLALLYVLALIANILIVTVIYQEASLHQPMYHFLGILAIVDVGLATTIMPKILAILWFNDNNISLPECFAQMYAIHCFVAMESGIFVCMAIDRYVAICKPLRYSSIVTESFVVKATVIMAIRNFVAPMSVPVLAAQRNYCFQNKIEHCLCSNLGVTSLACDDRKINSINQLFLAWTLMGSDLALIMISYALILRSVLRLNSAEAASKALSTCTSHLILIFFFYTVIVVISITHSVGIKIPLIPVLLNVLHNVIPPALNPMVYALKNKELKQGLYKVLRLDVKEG
# Method in brief: as §1
# UniProt Q9WU94 = biological target: T6, UniProt Q9WU94
# T6 sequence (whole entry): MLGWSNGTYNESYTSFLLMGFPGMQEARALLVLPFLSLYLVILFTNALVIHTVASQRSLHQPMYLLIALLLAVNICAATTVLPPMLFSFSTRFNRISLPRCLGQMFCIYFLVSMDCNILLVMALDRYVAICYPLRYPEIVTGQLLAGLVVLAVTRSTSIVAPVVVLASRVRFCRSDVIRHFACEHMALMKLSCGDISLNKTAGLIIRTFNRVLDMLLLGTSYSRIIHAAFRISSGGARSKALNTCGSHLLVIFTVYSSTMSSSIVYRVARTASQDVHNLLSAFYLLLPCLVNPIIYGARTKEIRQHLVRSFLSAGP
# Method in brief: as §1
# UniProt Q9WVD7 = biological target: T7, UniProt Q9WVD7
# T7 sequence (whole entry): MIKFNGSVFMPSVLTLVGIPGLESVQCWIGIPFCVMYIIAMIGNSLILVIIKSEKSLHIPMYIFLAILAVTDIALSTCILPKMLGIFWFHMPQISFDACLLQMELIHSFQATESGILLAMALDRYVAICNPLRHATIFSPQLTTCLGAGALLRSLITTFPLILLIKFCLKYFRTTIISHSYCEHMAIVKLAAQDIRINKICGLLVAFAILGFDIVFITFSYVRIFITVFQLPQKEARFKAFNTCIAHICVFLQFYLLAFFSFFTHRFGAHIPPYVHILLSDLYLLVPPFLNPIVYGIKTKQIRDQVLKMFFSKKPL
# Method in brief: as §1
smiles,measurement,setting,value
CCc1ncc(C)nc1CC,odorant receptor agonist call,UniProt Q924H8,inactive
CC(=O)OCCc1ccccc1,odorant receptor agonist call,UniProt Q924H8,inactive
CCCC(C)C(=O)OCC (stereo unspecified),odorant receptor agonist call,UniProt Q924H8,inactive
CNc1ccccc1C(=O)OC,odorant receptor agonist call,UniProt Q924H8,inactive
CCOC(=O)C(C)CC (stereo unspecified),odorant receptor agonist call,UniProt Q924H8,inactive
CCc1ccccc1O,odorant receptor agonist call,UniProt Q924H8,inactive
CSSSC,odorant receptor agonist call,UniProt Q924H8,inactive
CC=CC(=O)C1=C(C)CCCC1(C)C,odorant receptor agonist call,UniProt Q924H8,inactive
CCC(C)O (stereo unspecified),odorant receptor agonist call,UniProt Q924H8,inactive
OCC=Cc1ccccc1,odorant receptor agonist call,UniProt Q924H8,inactive
CCCCCC(C=O)=Cc1ccccc1,odorant receptor agonist call,UniProt Q924H8,inactive
CC=Cc1ccc(OC)cc1,odorant receptor agonist call,UniProt Q924H8,inactive
CCCC=O,odorant receptor agonist call,UniProt Q924H8,inactive
OCCCCCCCCCO,odorant receptor agonist call,UniProt Q924H8,inactive
C=CC(=C)CCC=C(C)C,odorant receptor agonist call,UniProt Q924H8,inactive
COc1cnccn1,odorant receptor agonist call,UniProt Q924H8,inactive
CCCCCCCCCCOC(C)=O,odorant receptor agonist call,UniProt Q924H8,inactive
C1CCOCC1,odorant receptor agonist call,UniProt Q924H8,inactive
O=C(O)C1CCC1,odorant receptor agonist call,UniProt Q924H8,inactive
Cc1ccc(C(C)C)c(O)c1,odorant receptor agonist call,UniProt Q924H8,inactive
CC(C)=CCCC(C)=CCOC(=O)C(C)C,odorant receptor agonist call,UniProt Q924H8,inactive
CCN(CC)CC,odorant receptor agonist call,UniProt Q924H8,inactive
CCC=CCCC=CC=O,odorant receptor agonist call,UniProt Q924H8,inactive
CC1(C)CC(=O)CC(=O)C1,odorant receptor agonist call,UniProt Q924H8,inactive
C=CC(=C)CCC=C(C)CCC=C(C)C,odorant receptor agonist call,UniProt Q924H8,inactive
Cc1ccc(C(C)C)cc1,odorant receptor agonist call,UniProt Q924H8,inactive
CCc1nccnc1CC,odorant receptor agonist call,UniProt Q924H8,inactive
COc1nccnc1C,odorant receptor agonist call,UniProt Q924H8,inactive
CC1CC=CCCCCCCCCCC(=O)C1 (stereo unspecified),odorant receptor agonist call,UniProt Q924H8,active
Cc1ccccc1OC(=O)C(C)C,odorant receptor agonist call,UniProt Q924H8,inactive
CCCCCC=CCCC=O,odorant receptor agonist call,UniProt Q924H8,inactive
CCCCCCC(=O)OCCCC,odorant receptor agonist call,UniProt Q924H8,inactive
CCCCCCCCCCCO,odorant receptor agonist call,UniProt Q924H8,inactive
CC(C)=C1CCC(C)CC1=O (stereo unspecified),odorant receptor agonist call,UniProt Q924H8,inactive
Cc1ccc2c(c1)OCC(=O)CO2,odorant receptor agonist call,UniProt Q924H8,inactive
CC(=O)OCc1ccc2c(c1)OCO2,odorant receptor agonist call,UniProt Q924H8,inactive
O=C1Cc2ccccc2O1,odorant receptor agonist call,UniProt Q924H8,inactive
same,odorant receptor agonist call,UniProt Q9EPN9,inactive
same,odorant receptor agonist call,UniProt Q9R0K2,inactive
same,odorant receptor agonist call,UniProt Q9WU86,inactive
CCCCCOC(=O)CCCCC,odorant receptor agonist call,UniProt Q924H8,inactive
same,odorant receptor agonist call,UniProt Q9EPN9,inactive
same,odorant receptor agonist call,UniProt Q9R0K2,inactive
same,odorant receptor agonist call,UniProt Q9WU86,inactive
CCCCCCCCCC=CC=O,odorant receptor agonist call,UniProt Q924H8,inactive
Cc1c(C)c(C)c(C=O)c(C)c1C,odorant receptor agonist call,UniProt Q924H8,inactive
O=C([O-])CCCCCCCC(=O)[O-].[H+].[H+],odorant receptor agonist call,UniProt Q924H8,inactive
same,odorant receptor agonist call,UniProt Q924X8,active
same,odorant receptor agonist call,UniProt Q99NH4,inactive
same,odorant receptor agonist call,UniProt Q9WU94,active
same,odorant receptor agonist call,UniProt Q9WVD7,inactive
CCCCCCCO,odorant receptor agonist call,UniProt Q924H8,inactive
same,odorant receptor agonist call,UniProt Q924X8,inactive
same,odorant receptor agonist call,UniProt Q99NH4,inactive
same,odorant receptor agonist call,UniProt Q9EPN9,inactive
same,odorant receptor agonist call,UniProt Q9R0K2,inactive
same,odorant receptor agonist call,UniProt Q9WU86,inactive
same,odorant receptor agonist call,UniProt Q9WU94,inactive
same,odorant receptor agonist call,UniProt Q9WVD7,inactive
O=C([O-])CCCCCCC(=O)[O-].[H+].[H+],odorant receptor agonist call,UniProt Q924H8,inactive
same,odorant receptor agonist call,UniProt Q924X8,active
same,odorant receptor agonist call,UniProt Q99NH4,inactive
same,odorant receptor agonist call,UniProt Q9WU94,inactive
same,odorant receptor agonist call,UniProt Q9WVD7,inactive
CCCCCCCCC=CC=O,odorant receptor agonist call,UniProt Q924H8,inactive
CCCCCC=O,odorant receptor agonist call,UniProt Q924H8,inactive
same,odorant receptor agonist call,UniProt Q99NH4,inactive
same,odorant receptor agonist call,UniProt Q9EPN9,inactive
same,odorant receptor agonist call,UniProt Q9R0K2,inactive
same,odorant receptor agonist call,UniProt Q9WU86,inactive
CC(=O)Oc1ccccc1,odorant receptor agonist call,UniProt Q924H8,inactive
same,odorant receptor agonist call,UniProt Q9EPN9,inactive
same,odorant receptor agonist call,UniProt Q9R0K2,inactive
same,odorant receptor agonist call,UniProt Q9WU86,active
CCCCCCCCS,odorant receptor agonist call,UniProt Q924H8,inactive
same,odorant receptor agonist call,UniProt Q9EPN9,inactive
same,odorant receptor agonist call,UniProt Q9R0K2,inactive
same,odorant receptor agonist call,UniProt Q9WU86,inactive
OCCc1ccccc1,odorant receptor agonist call,UniProt Q924H8,inactive
CCCCCCO,odorant receptor agonist call,UniProt Q924H8,inactive
same,odorant receptor agonist call,UniProt Q924X8,inactive
same,odorant receptor agonist call,UniProt Q99NH4,inactive
same,odorant receptor agonist call,UniProt Q9EPN9,inactive
same,odorant receptor agonist call,UniProt Q9R0K2,inactive
same,odorant receptor agonist call,UniProt Q9WU86,inactive
same,odorant receptor agonist call,UniProt Q9WU94,inactive
same,odorant receptor agonist call,UniProt Q9WVD7,inactive
CCSSCC,odorant receptor agonist call,UniProt Q924H8,inactive
CCCCCCCCCC(=O)[O-].[H+],odorant receptor agonist call,UniProt Q924H8,inactive
same,odorant receptor agonist call,UniProt Q99NH4,inactive
same,odorant receptor agonist call,UniProt Q9EPN9,inactive
same,odorant receptor agonist call,UniProt Q9R0K2,inactive
same,odorant receptor agonist call,UniProt Q9WU86,inactive
same,odorant receptor agonist call,UniProt Q9WU94,inactive
CC(=O)C=CC1=C(C)CCCC1(C)C,odorant receptor agonist call,UniProt Q924H8,inactive
CCCCCCCC(C)=O,odorant receptor agonist call,UniProt Q924H8,inactive
same,odorant receptor agonist call,UniProt Q9EPN9,inactive
same,odorant receptor agonist call,UniProt Q9R0K2,inactive
same,odorant receptor agonist call,UniProt Q9WU86,inactive
CCCCCCCCCO,odorant receptor agonist call,UniProt Q924H8,inactive
same,odorant receptor agonist call,UniProt Q924X8,inactive
same,odorant receptor agonist call,UniProt Q9EPN9,inactive
same,odorant receptor agonist call,UniProt Q9R0K2,inactive
same,odorant receptor agonist call,UniProt Q9WU86,inactive
same,odorant receptor agonist call,UniProt Q9WU94,inactive
same,odorant receptor agonist call,UniProt Q9WVD7,active
CCCCCCCCO,odorant receptor agonist call,UniProt Q924H8,inactive
same,odorant receptor agonist call,UniProt Q924X8,inactive
same,odorant receptor agonist call,UniProt Q9EPN9,inactive
same,odorant receptor agonist call,UniProt Q9R0K2,inactive
same,odorant receptor agonist call,UniProt Q9WU86,inactive
same,odorant receptor agonist call,UniProt Q9WU94,inactive
same,odorant receptor agonist call,UniProt Q9WVD7,active
CC(=O)OCC=C(C)C,odorant receptor agonist call,UniProt Q924H8,inactive
same,odorant receptor agonist call,UniProt Q9EPN9,inactive
same,odorant receptor agonist call,UniProt Q9R0K2,inactive
same,odorant receptor agonist call,UniProt Q9WU86,inactive
Cc1ccc(OC(=O)C(C)C)cc1,odorant receptor agonist call,UniProt Q924H8,inactive
CC=C(C)C=O,odorant receptor agonist call,UniProt Q924H8,inactive
CCCCC(C)=O,odorant receptor agonist call,UniProt Q924H8,inactive
same,odorant receptor agonist call,UniProt Q9EPN9,inactive
same,odorant receptor agonist call,UniProt Q9R0K2,inactive
same,odorant receptor agonist call,UniProt Q9WU86,inactive
COC(OC)c1ccccc1,odorant receptor agonist call,UniProt Q924H8,inactive
O=C(O)CCCCCBr,odorant receptor agonist call,UniProt Q924H8,inactive
same,odorant receptor agonist call,UniProt Q924X8,active
same,odorant receptor agonist call,UniProt Q99NH4,inactive
same,odorant receptor agonist call,UniProt Q9WU94,inactive
same,odorant receptor agonist call,UniProt Q9WVD7,active
CCCCC(=O)CC,odorant receptor agonist call,UniProt Q924H8,inactive
same,odorant receptor agonist call,UniProt Q9EPN9,inactive
same,odorant receptor agonist call,UniProt Q9R0K2,inactive
same,odorant receptor agonist call,UniProt Q9WU86,inactive
CCOC(=O)C(C)C,odorant receptor agonist call,UniProt Q924H8,inactive
same,odorant receptor agonist call,UniProt Q9EPN9,inactive
same,odorant receptor agonist call,UniProt Q9R0K2,inactive
same,odorant receptor agonist call,UniProt Q9WU86,inactive
CCCCC=O,odorant receptor agonist call,UniProt Q924H8,inactive
same,odorant receptor agonist call,UniProt Q99NH4,inactive
same,odorant receptor agonist call,UniProt Q9WU94,inactive
C1CCOC1,odorant receptor agonist call,UniProt Q924H8,inactive
